Test results as given in ChEMBL document CHEMBL1128606, “Nucleosides and nucleotides. 141. Chemical stability of a new antitumor nucleoside, 2'-C-cyano-2'-deoxy-1-beta-D-arabino-pentofuranosylcytosine in alkaline medium: formation of 2'-C-cyano-2'-deoxy-1-beta-D-ribo-pentofuranosylcytosine and its antitumor activity” (J Med Chem, 1995).
Blank lines part the entries; values can stand above or below the compound they belong to.

How the values were obtained:
[1] = Kinetic parameter of epimerization in Tris.HCl buffer at a pH 7.5 (or )in RMPI 1640 cell culture medium containing 10%FCS; type: ADME, cell-based; conditions: rmpi 1640, pH 7.5
Summary of the method: (§1)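 Starting nucleoside (3 mg, 0.012 mmol) in 1 mL Tris-HCl (pH 7.5–10.3; 10 mM unless salt varied to 0.01–1 M at pH 9.0) or RPMI 1640 with 10% FCS, 37 °C. Timed samples analyzed by C-18 HPLC, 2.5% aqueous MeOH, 254 nm; peak areas corrected by ε. Rate constants k12, k21, k13, k23 obtained by nonlinear least-squares fit to compartment model; t1/2 reported.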

[2] = Degradation of CNDAC at 8 pH in Tris-degrees C; type: ADME; conditions: Tris buffer, pH 8; summary of the method: as §1
[3] = Kinetic parameter of epimerization in Tris.HCl buffer at a pH 8.0 (or )in RMPI 1640 cell culture medium containing 10%FCS; type: ADME, cell-based; conditions: rmpi 1640, pH 8; summary of the method: as §1
[4] = Degradation of CNDAC at 9.6 pH in Tris-degrees C; type: ADME; conditions: Tris buffer, pH 9.6; summary of the method: as §1
[5] = Kinetic parameter of epimerization at a salt concentration (0.1 M) of in Tris.HCl buffer(pH 9.0) and 37 degree C (or )in RMPI 1640 cell culture medium containing 10%FCS; type: ADME, cell-based; conditions: rmpi 1640, pH 9; summary of the method: as §1
[6] = Kinetic parameter of epimerization in Tris.HCl buffer at a pH 10.0(or )in RMPI 1640 cell culture medium containing 10%FCS; type: ADME, cell-based; conditions: rmpi 1640, pH 10; summary of the method: as §1
[7] = Kinetic parameter of epimerization at a salt concentration (0.01 M) of in Tris.HCl buffer(pH 9.0) and 37 degree C (or )in RMPI 1640 cell culture medium containing 10%FCS; type: ADME, cell-based; conditions: rmpi 1640, pH 9; summary of the method: as §1
[8] = system: MKN-74; assay: In Vitro cell growth inhibitory activity of CNDAC Stomach Carcinoma MKN-74 (1*10e3) cell lines on 20-min exposure; type: functional, cell-based, Homo sapiens
Summary of the method: (§2)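 MTT assay. Cells seeded (WiDr 5×10^2, SBC-5 2.5×10^2, MKN-74 1×10^3 per well), 24 h preincubation at 37 °C, 5% CO2. Graded drug concentrations added in tetraplicate for 20 min or 48 h, then washed three times with medium and cultured to 6 days from drug addition. MTT 1 mg/mL for 4 h, DMSO solubilization, A540. IC50 read graphically from dose-response curve.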

[9] = system: Mus musculus; assay: In vivo antileukemic activity of CNDAC against P388 mouse leukemic cells by ip administration of dose 100 (mg/kg/day); type: functional
Summary of the method: (§3)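 Female CDF1 mice, 6 weeks old (n = 6), implanted ip with 1×10^6 viable P388 cells maintained by weekly ip passage in DBA/2 mice. Drug in saline (0.1 mL/10 g body weight) given ip on days 1–5. T/C is treated vs untreated median survival time. Weight change is day 7 minus day 1 average.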

[10] = Degradation of CNDAC at 0.1 M concentration in Tris-degrees C; type: ADME; conditions: Tris buffer; summary of the method: as §1
[11] = Degradation of CNDAC at 0.01 M concentration in Tris-degrees C; type: ADME; conditions: Tris buffer; summary of the method: as §1
[12] = Degradation of CNDAC at 7.5 pH in Tris-degrees C; type: ADME; conditions: Tris buffer, pH 7.5; summary of the method: as §1
[13] = system: SBC-5; assay: In Vitro cell growth inhibitory activity of CNDAC against Small Cell Lung Carcinoma-5 (2.5*10e2) cells on 20-min exposure; type: functional, cell-based; conditions: Homo sapiens, SBC-5, 20 min; summary of the method: as §2
[14] = system: Mus musculus; assay: In vivo antileukemic activity of CNDAC against P388 mouse leukemic cells by ip administration of dose 50 (mg/kg/day); type: functional; summary of the method: as §3
[15] = system: MKN-74; assay: In Vitro cell growth inhibitory activity of CNDAC Stomach Carcinoma MKN-74 (1*10e3) cell lines on 48-h exposure; type: functional, cell-based, Homo sapiens; summary of the method: as §2
[16] = system: Mus musculus; assay: In vivo antileukemic activity of CNDAC against P388 mouse leukemic cells by ip administration of dose 25 (mg/kg/day); type: functional; summary of the method: as §3
[17] = Kinetic parameter of epimerization in Tris.HCl buffer at a pH 10.0 (or )in RMPI 1640 cell culture medium containing 10%FCS; type: ADME, cell-based; conditions: rmpi 1640, pH 10; summary of the method: as §1
[18] = Kinetic parameter of epimerization in Tris.HCl buffer at a pH 9.0 (or )in RMPI 1640 cell culture medium containing 10%FCS; type: ADME, cell-based; conditions: rmpi 1640, pH 9; summary of the method: as §1
[19] = Degradation of CNDAC at 10 pH in Tris-degrees C; type: ADME; conditions: Tris buffer, pH 10; summary of the method: as §1
[20] = Degradation of CNDAC at 1 M concentration in Tris-degrees C; type: ADME; conditions: Tris buffer; summary of the method: as §1
[21] = system: SBC-5; assay: In Vitro cell growth inhibitory activity of CNDAC against Small Cell Lung Carcinoma-5 (2.5*10e2) cells on 48-h exposure; type: functional, cell-based, Homo sapiens; summary of the method: as §2
[22] = Degradation of CNDAC at 9 pH in Tris-degrees C; type: ADME; conditions: Tris buffer, pH 9; summary of the method: as §1
[23] = system: WiDr; assay: In Vitro cell growth inhibitory activity of CNDAC against Human Colon Carcinoma WiDr 5*10e2 cells on 48-h exposure; type: functional, cell-based; summary of the method: as §2
[24] = Kinetic parameter of epimerization at a salt concentration (1 M) of in Tris.HCl buffer(pH 9.0) and 37 degree C (or )in RMPI 1640 cell culture medium containing 10%FCS; type: ADME, cell-based; conditions: rmpi 1640, pH 9; summary of the method: as §1
[25] = system: Mus musculus; assay: In vivo antileukemic activity of CNDAC against P388 mouse leukemic cells by ip administration of dose 200 (mg/kg/day); type: functional; summary of the method: as §3
[26] = system: WiDr; assay: In Vitro cell growth inhibitory activity of CNDAC against Human Colon Carcinoma WiDr 5*10e2 cells on 20- min exposure; type: functional, cell-based; summary of the method: as §2
[27] = Kinetic parameter of epimerization in Tris.HCl buffer at a pH 9.6 (or )in RMPI 1640 cell culture medium containing 10%FCS; type: ADME, cell-based; conditions: rmpi 1640, pH 9.6; summary of the method: as §1

K12 [1]: 0.062 h⁻¹
K13+K23 [1]: 0.009 h⁻¹
K21 [1]: 0.037 h⁻¹
half-life [2]: 240 min
K12 [3]: 0.22 h⁻¹
K13+K23 [3]: 0.02 h⁻¹
K21 [3]: 0.14 h⁻¹
half-life [4]: 27 min
K12 [5]: 1.88 h⁻¹
K13+K23 [5]: 0.19 h⁻¹
K21 [5]: 1.16 h⁻¹
K21 [6]: 4.07 h⁻¹
K12 [7]: 0.88 h⁻¹
K13+K23 [7]: 0.09 h⁻¹
K21 [7]: 0.6 h⁻¹
IC50 [8]: 24.9 µM
half-life [10]: 30 min
half-life [11]: 60 min
half-life [12]: 38 h
IC50 ([15]; Homo sapiens, MKN-74, 48 h): 0.15 µM
K12 [17]: 6.18 h⁻¹
K13+K23 [17]: 0.69 h⁻¹
K12 [18]: 0.88 h⁻¹
K13+K23 [18]: 0.09 h⁻¹
K21 [18]: 0.6 h⁻¹
half-life [19]: 8.4 min
half-life [20]: 21 min
half-life [22]: 60 min
K12 [24]: 2.31 h⁻¹
K13+K23 [24]: 0.3 h⁻¹
K21 [24]: 1.35 h⁻¹
K12 [27]: 2.14 h⁻¹
K13+K23 [27]: 0.26 h⁻¹
K21 [27]: 1.41 h⁻¹
Compound: N#C[C@H]1[C@H](O)[C@@H](CO)O[C@H]1n1ccc(N)nc1=O (stereo in doubt; form 1) [TAS-109]
T/C [9]: 311%
IC50 [13]: 7.14 µM
T/C [14]: 300%
T/C [16]: 300%
Weight change [16]: 0.3 g
IC50 ([21]; Homo sapiens, SBC-5, 48 h): 0.222 µM
IC50 ([23]; Homo sapiens, WiDr, 48 h): 0.157 µM
T/C [25]: 333%
IC50 [26]: 16.5 µM

IC50 [8]: 265 µM
IC50 ([15]; mkn-74): 0.206 µM
Compound: N#C[C@H]1[C@H](O)[C@@H](CO)O[C@H]1n1ccc(N)nc1=O (stereo in doubt; form 2) [TAS-109]
T/C [9]: 180%
Weight change [9]: 0.7 g
IC50 [13]: 7.14 µM
T/C [14]: 164%
Weight change [14]: 0.9 g
T/C [16]: 138%
Weight change [16]: 1.6 g
IC50 ([21]; sbc-5): 0.367 µM
IC50 ([23]; widr): 0.306 µM
T/C [25]: 203%
Weight change [25]: 0.9 g
IC50 [26]: 16.5 µM
